# Assay results published in ChEMBL document CHEMBL1142284, “Identification of N-(quinolin-8-yl)benzenesulfonamides as agents capable of down-regulating NFkappaB activity within two separate high-throughput screens of NFkappaB activation” (Bioorg Med Chem Lett, 2008).
# Activity calls are given as the source filed them. The rule behind the calls is not given here. Peptide text beside a SMILES is read from it. * marks the point of attachment. Cbz = O=C(OCc1ccccc1)*
# Assays:
# [1] = (§1) Cytotoxicity against NF-kappaB overexpressing human OCI-Ly3 cells after 4 hrs; format: functional, cell-based; conditions: OCI-Ly3, 4 h
# [2] = target: T1, NF-kappa-B inhibitor alpha (Homo sapiens) (UniProt P25963); test: Induction of human IkappaBalpha stabilization in OCI-Ly3 cells by green light emiting IkappaBalpha-fused luciferase reporter gene assay relative to control; format: cell-based
# T1 sequence (whole entry): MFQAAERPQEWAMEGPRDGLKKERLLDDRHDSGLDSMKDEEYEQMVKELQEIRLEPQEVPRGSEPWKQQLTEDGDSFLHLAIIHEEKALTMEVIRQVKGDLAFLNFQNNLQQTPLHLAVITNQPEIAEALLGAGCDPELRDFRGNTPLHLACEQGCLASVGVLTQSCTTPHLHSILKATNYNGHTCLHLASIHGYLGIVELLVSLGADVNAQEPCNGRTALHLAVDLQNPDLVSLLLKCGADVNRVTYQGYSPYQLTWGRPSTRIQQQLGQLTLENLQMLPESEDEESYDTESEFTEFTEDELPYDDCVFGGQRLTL
# Method in brief: (§2)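 The IκBα-CBG68 fusion (green luminescence) and the CBR control reporter (red) were induced with doxycycline. The read-out was green luminescence, and EC50 is given with % efficacy relative to the MG-132 positive control. Each experiment was a concentration titration run in duplicate with concentration-response curve fitting, and values are averages of two to three experiments.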
# [3] = (§3) Inhibition of TNFalpha stimulated human NF-kappaB-mediated beta lactamase gene expression in HUVEC; format: cell-based
# [4] = target: Transcription factor p65 (Homo sapiens) (UniProt Q04206); test: Inhibition of TNF-alpha-stimulated human NF-kappaB p65 RelA subunit nuclear translocation in HUVEC relative to control; format: cell-based
# Transcription factor p65 (Homo sapiens), sequence (Q04206 whole entry): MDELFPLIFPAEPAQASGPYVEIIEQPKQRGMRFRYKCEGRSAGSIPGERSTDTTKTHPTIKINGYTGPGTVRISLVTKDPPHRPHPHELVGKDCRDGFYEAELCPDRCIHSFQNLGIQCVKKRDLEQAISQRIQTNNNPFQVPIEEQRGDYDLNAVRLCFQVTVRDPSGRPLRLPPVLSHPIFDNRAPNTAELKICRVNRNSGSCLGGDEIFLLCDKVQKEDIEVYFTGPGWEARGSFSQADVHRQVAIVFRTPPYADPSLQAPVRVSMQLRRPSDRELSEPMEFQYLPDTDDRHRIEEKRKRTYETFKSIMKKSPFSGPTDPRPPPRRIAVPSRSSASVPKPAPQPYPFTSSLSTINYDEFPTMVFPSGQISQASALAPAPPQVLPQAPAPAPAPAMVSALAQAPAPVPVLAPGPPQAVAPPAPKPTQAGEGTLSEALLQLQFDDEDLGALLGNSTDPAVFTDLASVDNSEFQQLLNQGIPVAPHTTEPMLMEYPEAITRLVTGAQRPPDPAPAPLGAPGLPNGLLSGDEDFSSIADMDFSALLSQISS
# Method in brief: (§4)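 HUVEC (fewer than 8 passages) were seeded at 3,000 cells/well. Compounds were added in 8-point series, either from 10 µM final in media with 0.33% DMSO diluted 1:3, or from 8 µM diluted 1:2. After 3.5 h with compound, cells were stimulated with […] for 30 min. Cells were then fixed, permeabilized, stained with Hoechst and with anti-p65 plus an Alexa 647 secondary, and imaged automatically. IC50 is from curve fitting of one experiment run in triplicate, with BAY 11-7082 as the positive control.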
# [5] = test system: OCI-Ly3; test: as §1; format: functional, cell-based
# [6] = target: Transcription factor p65 (Homo sapiens) (UniProt Q04206); test: Inhibition of TNF-alpha-stimulated human NF-kappaB p65 RelA subunit nuclear translocation in HUVEC; method in brief: as §4
# [7] = test system: HUVEC; test: as §3; format: cell-based
# [8] = target: T1, NF-kappa-B inhibitor alpha (Homo sapiens); test: Induction of human IkappaBalpha stabilization in OCI-Ly3 cells by green light emiting IkappaBalpha-fused luciferase reporter gene assay; format: cell-based; method in brief: as §2
# [9] = target: T1, NF-kappa-B inhibitor alpha (Homo sapiens); test: Induction of human IkappaBalpha stabilization in OCI-Ly3 cells assessed as ratio of green light emiting IkappaBalpha-fused luciferase expression to red light emiting native luciferase expression; format: cell-based
# Method in brief: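 Dual-luciferase IκBα stabilization assay: doxycycline induces both an IκBα-CBG68 fusion (green luminescence) and a CBR control (red luminescence), and the red signal normalizes for nonspecific effects. EC50 comes from the green/red luminescence ratio. Each experiment was a concentration titration run in duplicate with concentration-response curve fitting, and values are averages of two to three experiments.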
# [10] = test system: HUVEC; test: Inhibition of human E3 ubiquitin ligase-mediated IkappaBalpha ubiquitination in HUVEC; format: cell-based
Structure (SMILES),IC50 [1] [µM],Efficacy [2] [%],IC50 [3] [µM],Efficacy [4] [%],Activity [5],Activity [6],Activity [7],Activity [8],Activity [9],Activity [10]
COc1ccc2c(c1)-c1ccc3ccc(C)nc3c1NS2(=O)=O,> 57,200,3.2,> 90,–,–,–,–,–,–
COc1cc(NS(=O)(=O)c2ccc(C)cc2N)c2nc(C)ccc2c1,–,23,> 57,–,inactive,inactive,–,–,–,–
COc1cc(NS(=O)(=O)c2ccc(C)cc2[N+](=O)[O-])c2ncccc2c1,> 57,60,4,> 90,–,–,–,–,–,–
O=[N+]([O-])c1ccc(S(=O)(=O)Nc2cccc3cccnc23)cc1,–,560,5,> 90,inactive,–,–,–,–,–
Cc1ccc2ccc3c(c2n1)NS(=O)(=O)c1ccc(O)cc1-3,> 57,120,6.7,> 90,–,–,–,–,–,–
O=S1(=O)Nc2c(ccc3cccnc23)-c2cc(O)ccc21,–,–,–,–,–,inactive,–,–,–,–
Cc1ccc2cccc(NS(=O)(=O)c3cc([N+](=O)[O-])ccc3C)c2n1,–,–,> 57,–,inactive,inactive,–,–,–,–
Cc1ccc2cccc(NS(=O)(=O)c3ccc(C(F)(F)F)cc3[N+](=O)[O-])c2n1,> 57,50,13,> 90,–,–,–,–,–,–
COc1cc2cccnc2c2c1-c1cc(C)ccc1S(=O)(=O)N2,–,34,2,> 90,inactive,–,–,–,–,–
O=S1(=O)Nc2c(ccc3cccnc23)-c2cc(F)ccc21,–,122,1.8,> 90,inactive,–,–,–,–,–
COc1cc(NS(=O)(=O)c2ccc(C)cc2[N+](=O)[O-])c2nc(C)ccc2c1,> 57,–,–,–,–,inactive,inactive,–,–,–
O=S(=O)(Nc1cccc2cccnc12)c1ccccc1,–,350,8,> 90,inactive,–,–,–,–,–
O=S1(=O)Nc2c(ccc3cccnc23)-c2cc(C(F)(F)F)ccc21,–,32,1.2,> 90,inactive,–,–,–,–,–
COc1cc(NS(=O)(=O)c2ccc(C)cc2)c2nc(C)ccc2c1,> 57,150,> 57,> 90,–,–,–,–,–,–
O=S(=O)(Nc1cccc2cccnc12)c1cccs1,–,250,7,> 90,inactive,–,–,–,–,–
O=[N+]([O-])c1cc(C(F)(F)F)ccc1S(=O)(=O)Nc1cccc2cccnc12,> 57,200,1.3,> 90,–,–,–,–,–,–
Cc1ccc2cccc(NS(=O)(=O)c3ccccc3[N+](=O)[O-])c2n1,–,200,6,> 90,inactive,–,–,–,–,–
COc1cccc2nc(-c3cccs3)nc(NN3C(=O)C=C(C)C3=O)c12 [AS-602868],–,–,2,–,inactive,inactive,–,inactive,inactive,–
Cc1ccc([N+](=O)[O-])cc1S(=O)(=O)Nc1cccc2cccnc12,> 57,18,1.8,> 90,–,–,–,–,–,–
Cc1ccc2cccc(NS(=O)(=O)c3ccc(Cl)s3)c2n1,> 10,60,1.3,> 90,–,–,–,–,–,–
COc1ccc(S(=O)(=O)Nc2cccc3ccc(C)nc23)c([N+](=O)[O-])c1,–,–,–,78,–,–,–,–,–,–

Structure (SMILES),IC50 [1] [µM],Efficacy [2] [%],IC50 [3] [µM],Efficacy [4] [%],Activity [5],Activity [6],Activity [7],Activity [8],Activity [9],Activity [10]
O=S(=O)(Nc1cccc2cccnc12)c1ccc(Cl)s1,> 57,190,1,> 90,–,–,–,–,–,–
COc1cc2ccc(C)nc2c2c1-c1cc(C)ccc1S(=O)(=O)N2,> 57,300,1.1,> 90,–,–,–,–,–,–
Nc1ccccc1S(=O)(=O)Nc1cccc2cccnc12,> 57,300,13.5,> 90,–,–,–,–,–,–
Cc1ccc2cccc(NS(=O)(=O)c3ccc(Br)s3)c2n1,> 57,22,5,75,–,–,–,–,–,–
Cc1ccc(S(=O)(=O)/C=C/C#N)cc1,–,–,–,> 90,–,–,–,–,–,–
COc1cnc2c3c(ccc2c1)-c1ccccc1S(=O)(=O)N3,–,–,–,> 90,–,–,–,–,–,–
Cc1ccc2c(c1)-c1ccc3cccnc3c1NS2(=O)=O,> 57,60,0.8,> 90,–,–,–,–,–,–
[O-][S+](c1ccccc1)c1ccc2nnnn2n1 (configuration not stated),–,–,–,–,–,–,–,–,–,Active
Cc1ccc2ccc3c(c2n1)NS(=O)(=O)c1ccc(C(F)(F)F)cc1-3,–,700,3.6,> 90,inactive,–,–,–,–,–
COc1cc(NS(=O)(=O)c2ccc(C)cc2N)c2ncccc2c1,> 57,90,2,> 90,–,–,–,–,–,–
COc1ccc2c(c1)-c1ccc3cccnc3c1NS2(=O)=O,–,20,1.3,> 90,inactive,–,–,–,–,–
Cc1cnc2c3c(ccc2c1)-c1ccccc1S(=O)(=O)N3,–,32,8.1,–,inactive,–,–,–,–,–
O=[N+]([O-])c1ccccc1S(=O)(=O)Nc1cccc2cccnc12,–,620,10,> 90,inactive,–,–,–,–,–
Cc1ccc(S(=O)(=O)Nc2cccc3cccnc23)c([N+](=O)[O-])c1,> 57,275,6,> 90,–,–,–,–,–,–
Cc1ccc2cccc(NS(=O)(=O)c3cccc([N+](=O)[O-])c3)c2n1,> 57,110,1,> 90,–,–,–,–,–,–
CC(C)C[C@@H](C=O)NC(=O)[C@H](CC(C)C)NC(=O)[C@H](CC(C)C)NC(=O)OCc1ccccc1 [MG-132] (Cbz-Leu-Leu-Leu-aldehyde),> 10,100,0.6,–,–,–,–,–,–,–
Cc1ccc2cccc(NS(=O)(=O)c3ccccc3N)c2n1,–,250,5.5,> 90,inactive,–,–,–,–,–
O=S1(=O)Nc2c(ccc3cccnc23)-c2ccccc21,–,120,3.4,> 90,inactive,–,–,–,–,inactive
O=S1(=O)Nc2c(ccc3cccnc23)-c2cc(Cl)ccc21,–,66,1.9,> 90,inactive,–,–,–,–,–
O=S(=O)(Nc1cccc2cccnc12)c1ccc(Br)s1,–,170,3.4,> 90,inactive,–,–,–,–,–
